Several values for one entry are separate records, joined by “and”; a condition that tells them apart may be missing. Equal values may be shown once.
What was measured:
U2OS = experiment: Multiplex assay against U2OS; format: toxicity, cell-based; conditions: human
How it was run: (§1)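 Tubulin, mitochondrial-mass and membrane-permeability phenotypes are per cents of healthy-nucleus cells. Cells were gated by CellPathfinder machine learning into Hoechst high-intensity objects or normal cells, normal cells into healthy, pyknosed or fragmented nuclei, and pyknosed cells into mitotic or apoptotic. Before that, live cells stained at seeding with Hoechst33342, BioTracker Green Microtubule Cytoskeleton Dye, MitoTracker Red and Annexin V Alexa Fluor 680 were imaged on a CQ1 microscope at 37°C and 5% CO2 after compound addition.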

Fibroblast = experiment: Multiplex assay against human fibroblast; format: toxicity, cell-based; how it was run: as §1
[1] = 24 h, 10 µM, compound concentration 10 uM
[2] = 48 h, 1 µM, compound concentration 1 uM
[3] = 48 h, 10 µM, compound concentration 10 uM
[4] = 12 h, 1 µM, compound concentration 1 uM
[5] = 12 h, 10 µM, compound concentration 10 uM
[6] = 24 h, 1 µM, compound concentration 1 uM

O=C(Nc1cc(C(F)(F)F)ccc1N1CCCCC1)c1ccncc1
Population Apoptotic (%) (U2OS; [1]): 35.62% and 25.81%
Population Fragmented Nuclei (%) (U2OS; [1]): 1.19% and 3.28%
Population Healthy Nuclei (%) (U2OS; [1]): 86.37% and 79.78%
Population Hoechst High Intensity Objects (%) (U2OS; [1]): 0%
Population Membrane Permeable-Phenotype (%) (U2OS; [1]): 1.18% and 2.05%
Population Mitotic Cells (%) (U2OS; [1]): 64.38% and 74.19%
Population Normal (%) (U2OS; [1]): 100%
Population Pyknosed Nuclei (%) (U2OS; [1]): 12.44% and 16.94%
Population Tubulin-Different-Phenotype (%) (U2OS; [1]): 5.13% and 1.37%
Population Apoptotic (%) (U2OS; [2]): 36.36% and 35.71%
Population Fragmented Nuclei (%) (U2OS; [2]): 3.47% and 3.02%
Population Healthy Nuclei (%) (U2OS; [2]): 86.98% and 88.52%
Population Hoechst High Intensity Objects (%) (U2OS; [2]): 0%
Population Membrane Permeable-Phenotype (%) (U2OS; [2]): 1% and 4.1%
Population Mitochondria Different-Phenotype (%) (U2OS; [2]): 0.37% and 3.75%
Population Mitotic Cells (%) (U2OS; [2]): 63.64% and 64.29%
Population Normal (%) (U2OS; [2]): 100%
Population Pyknosed Nuclei (%) (U2OS; [2]): 9.54% and 8.46%
Population Tubulin-Different-Phenotype (%) (U2OS; [2]): 1.37% and 2.05%
Total Cell Count (U2OS; [2]): 922 and 331
Population Apoptotic (%) (U2OS; [3]): 47.54% and 53.06%
Population Fragmented Nuclei (%) (U2OS; [3]): 2.11% and 4.76%
Population Healthy Nuclei (%) (U2OS; [3]): 86.22% and 78.57%
Population Hoechst High Intensity Objects (%) (U2OS; [3]): 0.19% and 0%
Population Membrane Permeable-Phenotype (%) (U2OS; [3]): 1.66% and 1.73%
Population Mitotic Cells (%) (U2OS; [3]): 52.46% and 46.94%
Population Normal (%) (U2OS; [3]): 99.81% and 100%
Population Pyknosed Nuclei (%) (U2OS; [3]): 11.67% and 16.67%
Population Tubulin-Different-Phenotype (%) (U2OS; [3]): 4.55% and 3.03%
Population Fragmented Nuclei (%) (Fibroblast; [4]): 13.9% and 8.06%
Population Healthy Nuclei (%) (Fibroblast; [4]): 57.22% and 74.41%
Population Hoechst High Intensity Objects (%) (Fibroblast; [4]): 0%
Population Membrane Permeable-Phenotype (%) (Fibroblast; [4]): 1.87% and 1.91%
Population Mitochondria Different-Phenotype (%) (Fibroblast; [4]): 6.54% and 10.83%
Population Mitotic Cells (%) (Fibroblast; [4]): 92.59% and 75.68%
Population Normal (%) (Fibroblast; [4]): 100%
Population Pyknosed Nuclei (%) (Fibroblast; [4]): 28.88% and 17.54%
Population Tubulin-Different-Phenotype (%) (Fibroblast; [4]): 13.08% and 22.93%
Total Cell Count (Fibroblast; [4]): 187 and 211
Population Apoptotic (%) (Fibroblast; [5]): 17.46% and 11.48%
Population Fragmented Nuclei (%) (Fibroblast; [5]): 7.6% and 3.1%
Population Healthy Nuclei (%) (Fibroblast; [5]): 55.56% and 69.91%
Population Hoechst High Intensity Objects (%) (Fibroblast; [5]): 0%
Population Membrane Permeable-Phenotype (%) (Fibroblast; [5]): 9.47% and 6.96%
Population Mitochondria Different-Phenotype (%) (Fibroblast; [5]): 26.32% and 21.52%
Population Mitotic Cells (%) (Fibroblast; [5]): 82.54% and 88.52%
Population Normal (%) (Fibroblast; [5]): 100%
Population Pyknosed Nuclei (%) (Fibroblast; [5]): 36.84% and 26.99%
Population Tubulin-Different-Phenotype (%) (Fibroblast; [5]): 35.79% and 71.52%
Total Cell Count (Fibroblast; [5]): 171 and 226
Population Apoptotic (%) (Fibroblast; [6]): 11.76% and 28.57%
Population Fragmented Nuclei (%) (Fibroblast; [6]): 9.18% and 7.73%
Population Healthy Nuclei (%) (Fibroblast; [6]): 74.4% and 82.13%
Population Hoechst High Intensity Objects (%) (Fibroblast; [6]): 0%
Population Membrane Permeable-Phenotype (%) (Fibroblast; [6]): 4.55% and 4.12%
Population Mitochondria Different-Phenotype (%) (Fibroblast; [6]): 4.55% and 8.82%
Population Mitotic Cells (%) (Fibroblast; [6]): 88.24% and 71.43%
Population Normal (%) (Fibroblast; [6]): 100%
Population Pyknosed Nuclei (%) (Fibroblast; [6]): 16.43% and 10.14%
Population Tubulin-Different-Phenotype (%) (Fibroblast; [6]): 16.23% and 21.76%
Total Cell Count (Fibroblast; [6]): 207
Population Apoptotic (%) (Fibroblast; [1]): 20.83% and 16.98%
Population Fragmented Nuclei (%) (Fibroblast; [1]): 6.81% and 3.07%
Population Healthy Nuclei (%) (Fibroblast; [1]): 68.06% and 73.68%
Population Hoechst High Intensity Objects (%) (Fibroblast; [1]): 0%
Population Membrane Permeable-Phenotype (%) (Fibroblast; [1]): 5.38% and 5.95%
Population Mitochondria Different-Phenotype (%) (Fibroblast; [1]): 30.77% and 20.24%
Population Mitotic Cells (%) (Fibroblast; [1]): 79.17% and 83.02%
Population Normal (%) (Fibroblast; [1]): 100%
Population Pyknosed Nuclei (%) (Fibroblast; [1]): 25.13% and 23.25%
Population Tubulin-Different-Phenotype (%) (Fibroblast; [1]): 53.08% and 70.24%
Total Cell Count (Fibroblast; [1]): 191 and 228
Population Apoptotic (%) (Fibroblast; [2]): 11.11% and 10%
Population Fragmented Nuclei (%) (Fibroblast; [2]): 14.08% and 11%
Population Healthy Nuclei (%) (Fibroblast; [2]): 81.69% and 84.21%
Population Hoechst High Intensity Objects (%) (Fibroblast; [2]): 0%
Population Membrane Permeable-Phenotype (%) (Fibroblast; [2]): 1.72% and 2.84%
Population Mitochondria Different-Phenotype (%) (Fibroblast; [2]): 8.62% and 5.11%
Population Mitotic Cells (%) (Fibroblast; [2]): 88.89% and 90%
Population Normal (%) (Fibroblast; [2]): 100%
Population Pyknosed Nuclei (%) (Fibroblast; [2]): 4.23% and 4.78%
Total Cell Count (Fibroblast; [2]): 213 and 209
Population Fragmented Nuclei (%) (Fibroblast; [3]): 9.23% and 2.62%
Population Healthy Nuclei (%) (Fibroblast; [3]): 81.54% and 82.97%
Population Hoechst High Intensity Objects (%) (Fibroblast; [3]): 0%
Population Membrane Permeable-Phenotype (%) (Fibroblast; [3]): 0% and 7.37%
Population Mitochondria Different-Phenotype (%) (Fibroblast; [3]): 17.61% and 13.68%
Population Mitotic Cells (%) (Fibroblast; [3]): 61.11% and 90.91%
Population Normal (%) (Fibroblast; [3]): 100%
Population Pyknosed Nuclei (%) (Fibroblast; [3]): 9.23% and 14.41%
Population Tubulin-Different-Phenotype (%) (Fibroblast; [3]): 31.45% and 73.68%
Total Cell Count (Fibroblast; [3]): 195 and 229

— ChEMBL document CHEMBL5724801, “EUbOPEN Chemogenomics Library - Multiplex” (2024)
